Assay outcomes (PubChem)
UBC13 inh: UBC13 polyubiquitin chain formation inhibitors, primary screen, biochemical, TR-FRET, uHTS; 330,000 compounds, 0.47% hits; inhibition, % at 20 µM; Ubiquitin-conjugating enzyme E2 N (Homo sapiens), P61088; AID 485273, 2010; in the data active means inhibition above about 45%, passing the limit was not always enough
SR-BI uptake up: activators of SR-BI mediated DiI-HDL uptake, primary screen, ldlA[mSR-BI] CHO cells, DiI fluorescence; 3 h; 100 = double the neutral-control signal; activation, % at 12.5 µM; 320,000 compounds, 0.096% hits;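 active means mean replicate activation of at least 60% and every replicate at or above 60%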
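Assay system: CHO ldlA[mSR-BI] cells, LDL receptor-null, SR-BI overexpressing; medium: Ham's F12 with 0.5% BSA, HEPES 25 mM, pH 7.4; also added: DiI-HDL 10 µg/mL; timing: 3 h uptake period with compound, 37 °C; signal: DiI fluorescence, bottom read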
Neddyl block: inhibitors of cullin neddylation, primary screen, biochemical, TR-FRET, uHTS, NAE and Ubc12; NEDD8-conjugating enzyme Ubc12 (Homo sapiens) + NEDD8-activating enzyme E1 regulatory …; inhibition, % at 25 µM; 360,000 compounds, 0.58% hits; AID 651699, 2012; in the data active means inhibition above about 36%
SR-BI HDL uptake: inhibitors of SR-BI mediated HDL lipid uptake, primary screen, ldlA[mSR-BI] cells, fluorescence, single point; ldlA[mSR-BI] CHO cells, DiI-HDL uptake fluorescence, 3 h; Scavenger receptor class B member 1 (Mus musculus), Q61009; 320,000 compounds, 0.96% hits; inhibition, % at 12.5 µM;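 active means mean replicate inhibition of at least 70% and a set share of replicates each scoring 70 or more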
Numbers stand for hits; n = inactive; x = no result given. In the library only some 1.9% were active in any assay of this set; here they are far more common.

SMILES	UBC13 inh	SR-BI uptake up	Neddyl block	SR-BI HDL uptake
CC(C)c1ccc(NC(=O)C2(C)Cc3c(-c4cccc(C(N)=O)c4)ccnc3O2)cc1 (stereo not given)	x	x	n	x
Cc1ccccc1/C=N/n1c(-c2cc(-c3ccccc3)n[nH]2)n[nH]c1=S	n	x	n	x
O=C(NNc1ccc([N+](=O)[O-])cn1)Nc1ccc(N=Nc2ccccc2)cc1	x	n	n	100.3
Cc1cc(/C=N/n2c(COc3ccccc3)nc3ccccc3c2=O)c(O)c([N+](=O)[O-])c1	n	n	n	130
Cc1cccc(N(CC(=O)NCc2ccc(F)cc2)C(=O)c2ccco2)c1	n	n	n	n
O=C(Nc1ccc(N2CCN(C(=O)c3ccco3)CC2)c(Cl)c1)c1cc2ccccc2o1	n	n	x	82
COc1ccc(NC(=O)CN(C)C(=O)CN2C(=O)NC3(CCCC3)C2=O)cc1	n	n	n	n
OC[C@@H]1CN(Cc2ccncc2)C[C@H](n2cnc3c(N4CCCC4)ncnc32)O1	x	x	n	x
CC1CCCCC1NC(=O)CN1c2cccc3cccc(c23)S1(=O)=O (stereo not given)	n	n	44	n
O=C(NN=C(Cc1ccccc1)Cc1ccccc1)c1ccccc1O	n	298.5	x	n
O=C(NCc1cccs1)C1CC(=O)N(Cc2ccccc2)C1 (stereo not given)	n	n	n	n
CC1CC(=O)c2cnc(Nc3ccccc3)nc2C1 (stereo not given)	n	n	38.1	n
Cc1cc(/C=N\NC(=O)c2cccs2)c(C)n1-c1ccc2ncccc2c1	n	n	n	73.3
COc1cc(C(=O)Oc2cc(C)cc(C)c2)cc(OC)c1OC	n	n	n	77.5
CN(/N=C\c1ccc(O)c(O)c1)c1nc(-c2ccccc2)cc(-c2ccccc2)n1	n	n	n	112.0
Cc1cc(=O)[nH]c2c3ccccc3nn12	n	n	n	n
Cc1nnc(NC(=O)c2c(-c3ccccc3)noc2C)s1	n	n	n	n
CCOC(=O)C(=N/O)/C(C)=N/NC(=O)C(=O)Nc1cc(Cl)ccc1Cl	n	n	n	80.8
O=C(CCl)N(CCc1ccccc1)CCc1ccccc1	n	n	n	n
O=C(OCC#CCSc1nnc(-c2cccc3ccccc23)o1)c1cnc[nH]1	n	n	n	n
CCc1ccc2oc(-c3ccc(OC)cc3)cc(=Nc3c(C)n(C)n(-c4ccccc4)c3=O)c2c1	n	n	44.9	n
O=C(Nc1ccc(F)cc1)Nc1ccc(N2CCCC2)c(S(=O)(=O)Nc2ccccc2Cl)c1	n	n	n	87.0
COc1ccc(Nc2nc(-c3ccc(OC)cc3)cs2)cc1	n	n	n	n
Cc1c(CNCCc2ccccc2Cl)c(C(=O)O)c(C)n1-c1ccccc1	n	169.1	n	n
O=C(CN1CCCC1)N1CCCc2c1c(=O)oc1ccc(OCc3ccccc3)cc21	n	n	50	n
SMILES	UBC13 inh	SR-BI uptake up	Neddyl block	SR-BI HDL uptake
O=[N+]([O-])c1ccc2nc(-c3ccc(Cl)cc3)n(OCc3ccccc3)c2c1	n	n	n	81
CCn1cc(CNC(=O)CSc2nc(-c3ccc(OC)c(OC)c3)cc(C(F)(F)F)n2)c(C)n1	n	n	x	n
CC1Cc2ccccc2N1c1ncnc2nc[nH]c12 (stereo not given)	n	n	66	n
Cc1cccc(C)c1NC(=O)NC1(C(=O)N2CCCC2)CCCCC1	n	x	n	x
COc1cc(NC(=O)N[C@@H](Cc2c[nH]c3ccccc23)C(=O)O)c(C(=O)O)cc1OC	n	n	45	n
Cc1ccccc1/C=N/NC(=O)c1sccc1C	n	n	n	n
O=C(NN1CCCCC1)NN1CCCCC1	x	x	n	x
Cc1ccc(C(C)C)c(OCc2ccc(C(=O)N/N=C/c3ccc(O)cc3O)cc2)c1	x	n	44	129
C/C(CS(=O)(=O)c1ccc(Cl)c(Cl)c1)=N/NC(N)=S	n	n	n	80.8
O=C(/C=C/c1ccco1)Nc1sc2c(c1C(=O)O)CCC2	n	n	n	n
CC(=O)Nc1cncc(-c2ccccc2C(C)=O)n1	x	x	n	x
Cc1ccc(S(=O)(=O)N2Cc3ccccc3CC2C(N)=O)cc1 (stereo not given)	x	x	n	x
Cn1c(=O)n(CCCO)c(=O)c2c1nc1n2CCCN1Cc1ccccc1	n	n	n	n
C/C(=N\NC(=S)NC(C)C)c1ccc(Cl)s1	n	n	n	n
CC1CCN(CCCNC(=O)c2cc3c(s2)-c2ccccc2OC3)CC1	n	n	n	n
CSc1nc(N)nc2c1ncn2CC(=O)Nc1ccc(C)c(C)c1	n	n	n	n
O=C(N/N=C/c1ccccc1O)C1CC(=O)N(c2ccc(Cl)cc2)C1 (stereo not given)	n	n	50.9	n
CC(NC(=O)C1CCN(CCOc2ccc(Cl)cc2)CC1)c1cccc2ccccc12 (stereo not given)	x	x	n	x
Nc1ccc(-c2cc3ccccc3oc2=O)cc1	n	n	n	n
CC(=O)N/N=C/c1c(C)[nH]n(-c2ccccc2)c1=O	n	n	n	n
CCOc1ccc(CCNC(=O)CCCn2c(=O)c3cccn3c3cccnc32)cc1OCC	n	n	n	76.4
Cc1nc(C(=O)Nc2cc(F)cc(Cl)c2)sc1C1(C)CC(c2ccccc2)=NO1 (stereo not given)	n	n	n	80
Cc1cc(NC(=O)COC(=O)c2nccnc2N)n(-c2ccccc2)n1	n	n	68	n
CC1CCCCC1NC(=O)c1cc2c(=O)n3ccccc3nc2n1C (stereo not given)	n	n	x	n
COc1ccc(C(=O)Cn2c3ccccc3n3nc(CCC(=O)O)c(=O)nc23)cc1OC	n	n	44.1	n
SMILES	UBC13 inh	SR-BI uptake up	Neddyl block	SR-BI HDL uptake
CCc1cccc(C)c1NC(=S)NCC1CCN(c2ccc(OC)cc2)C1 (stereo not given)	n	n	n	82.9
Cc1ccc(S(=O)(=O)N(C)C)cc1NC(=O)COC(=O)CN1C(=O)c2ccccc2C1=O	n	n	n	n
O=C(O)c1ccc(N/N=C/c2cn(Cc3ccc(F)cc3)c3ccccc23)cc1	n	n	45.5	n
Cc1noc(C)c1NC(=O)Nc1cccc2c1O[C@H](CN(C)C(=O)Nc1ccc(C(F)(F)F)cc1)[C@@H](C)CN([C@H](C)CO)C2=O	n	n	n	79.5
Cc1ccc(C(=O)N/N=C/c2cn(Cc3ccccc3)c3ccccc23)cn1	n	n	n	n
Cc1ccc(C)c(NCCCCC(=O)O)c1	x	x	n	x
CC(=O)N1CCN(c2ccc(NC(=O)c3cccc(OCc4ccccc4)c3)cc2)CC1	n	n	n	n
O=C(Nc1ccc(Cl)c(Cl)c1)Nc1ccc(N2CCCC2)c(S(=O)(=O)Nc2ccccc2Cl)c1	n	n	n	86.3
CCCN1C(=O)/C(=C/c2ccco2)SC1=Nc1ccc(OC)cc1	n	n	n	79.3
